Numbered stars: 1 amine (or outer) side, 2 acyl side, 3 side chain; on linkers, the order of the positions; unused ones are H or OH. Square brackets hold non-standard residues; d marks the D form. Peptide text beside a SMILES is read from it. * marks the point of attachment. X1 = CCN1C(=CC=CC=CC2=[N+](CCCCCC(=O)NCCN3C(=O)CC(*)C3=O)c3ccc(S(=O)(=O)[O-])cc3C2(C)C)C(C)(C)c2cc(S(=O)(=O)O)ccc21; Suc = O=C(CCC(=O)[*:2])[*:1]; Ahx = NCCCCCC(=O)O

A short description of one series: Biodistribution. It is filed as in vivo, mice. To be noted: for Time for blood Cy5 fluorescence to decline to the same level: 10 nmol IV, blood from tail artery, average of three mice (Fig. 3B). Put shortly:
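Athymic nude mice carried HT1080 xenografts from 2 million cells injected into the mammary fat pad 5–7 days earlier. Each received 10 nmol Cy5-labelled peptide into the tail vein. Tail-artery blood in capillaries was imaged for Cy5 (640 nm excitation, 700 nm emission). At 30 min and 6 h, organ pieces were homogenised in 10 mM Tris pH 7.6 with 1% SDS, boiled, centrifuged and imaged frozen. Concentration came from tissue-specific spiked standard curves. SUV = (moles/g tissue)/(moles injected/body weight).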

A further series has as its system HT1080 xenografted mice. The series can be described thus: Confocal imaging of live mouse tissues after IV injection. In kind it is in vivo. To be noted: for Nuclear uptake in live tumor and tissues: 10 nmol IV, confocal stacks of live tissue, 30 minutes and 6 hours. The gist of the method: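 Xenografted HT1080 nude mice got 10 nmol Cy5-labelled peptide IV. Five minutes before sacrifice at 30 min or 6 h, they received IV Hoechst 33342 (250 µg) and rhodamine dextran (800 µg) to mark nuclei and blood pool. Organs were held on ice in HBSS and imaged unfixed by confocal microscopy within 30 min, as 3D stacks 5–60 µm deep. Excitation was 630, 405 and 535 nm.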

The subject of a further series is naïve athymic nude mice. Put plainly: Acute toxicity of unlabeled peptides after IV injection. It is filed as in vivo. To be noted: 5 µmol/kg IV, isoflurane anesthesia, unlabeled peptide.
Setting [1] is: 10 nmol injection, assuming 20–25g mouse.
The mark [2] stands for this setting: athymic nude, mouse, kidney, iv, 10 nmol.
[3] abbreviates: athymic nude, mouse, liver, iv, 10 nmol.
Where [4] appears, read: athymic nude, mouse, tumor, iv, 10 nmol.

In the case of `CCN1C(=CC=CC=CC2=[N+](CCCCCC(=O)NCCN3C(=O)CC(SC[C@@H](NC(=O)[C@@H](CCCNC(=N)N)NC(=O)[C@@H](CCCNC(=N)N)NC(=O)[C@@H](CCCNC(=N)N)NC(=O)[C@@H](CCCNC(=N)N)NC(=O)[C@@H](CCCNC(=N)N)NC(=O)[C@@H](CCCNC(=N)N)NC(=O)[C@@H](CCCNC(=N)N)NC(=O)[C@@H](CCCNC(=N)N)NC(=O)[C@@H](CCCNC(=N)N)NC(=O)CNC(=O)[C@H](C)NC(=O)[C@H](CC(C)C)NC(=O)CNC(=O)[C@H](CC(C)C)NC(=O)[C@@H]4CCCN4C(=O)CCCCCNC(=O)[C@@H](CCC(=O)O)NC(=O)[C@@H](CCC(=O)O)NC(=O)[C@@H](CCC(=O)O)NC(=O)[C@@H](CCC(=O)O)NC(=O)[C@@H](CCC(=O)O)NC(=O)[C@@H](CCC(=O)O)NC(=O)[C@@H](CCC(=O)O)NC(=O)[C@@H](CCC(=O)O)NC(=O)CCC(=O)O)C(N)=O)C3=O)c3ccc(S(=O)(=O)[O-])cc3C2(C)C)C(C)(C)c2cc(S(=O)(=O)O)ccc21` (stereo partly drawn) [ACPP, succinyl-e8-(x)-PLGLAG-r9-c(Cy5)-NH2] (Suc-[dE][dE][dE][dE][dE][dE][dE][dE][Ahx]PLGLAG[dR][dR][dR][dR][dR][dR][dR][dR][dR][dC](X1)-NH2), the “Time for blood Cy5 fluorescence to decline to the same level” value in “Biodistribution” came to 30 min. Besides, the “Final peptide concentration in kidney based on SUV” value in “Biodistribution” (setting [1]) lay within 8 to 17 µmol/kg. The “Tumor SUV compared with CPP” value in “Biodistribution” (30 minutes after 10 nmol IV, HT1080 tumor homogenate, n=4 ACPP, n=3 CPP) was “slightly but not significantly greater”. The “Tumor uptake (SUV) relative to muscle” value in “Biodistribution” (6 hours after 10 nmol IV, HT1080 tumor) is listed as “roughly 4 fold”. In the series “Biodistribution” (setting [2]), this compound registered a tissue uptake dose at 0.5 h of 28 %ID and a tissue uptake dose at 6 h of 48 %ID. In “Biodistribution” (setting [3]), the tissue uptake dose at 0.5 h was 21 %ID and the tissue uptake dose at 6 h was 33 %ID. In the series “Biodistribution” (setting [4]), the SUV at 6 h was found to be 174 SUV and the tissue uptake (in general, the share of the injected amount in each gram of the tissue) at 6 h came out at 1.7 %ID/g. In addition, in the series on HT1080 xenografted mice, the “Nuclear uptake in live tumor and tissues” value was “below the detection limit”. In the series with HT1080 xenografted mice (100 nmol or 5 µmol/kg IV, one mouse), the “Nuclear uptake in live tissues at 10 times the usual dose” value is “no detectable nuclear uptake in any tissue”. Further, in the series with HT1080 xenografted mice (HT1080 tumors, 30 minutes and 6 hours after 10 nmol IV (Fig. 5A, B)), the “Tumor fluorescence signal (confocal) compared with CPP” value is “about four times higher”. For the same compound, the Acute effect result in the series with naïve athymic nude mice is recorded as “no acute effect”.

As for `CCN1C(=CC=CC=CC2=[N+](CCCCCC(=O)NCCN3C(=O)CC(SC[C@@H](NC(=O)[C@@H](CCCNC(=N)N)NC(=O)[C@@H](CCCNC(=N)N)NC(=O)[C@@H](CCCNC(=N)N)NC(=O)[C@@H](CCCNC(=N)N)NC(=O)[C@@H](CCCNC(=N)N)NC(=O)[C@@H](CCCNC(=N)N)NC(=O)[C@@H](CCCNC(=N)N)NC(=O)[C@@H](CCCNC(=N)N)NC(=O)[C@H](N)CCCNC(=N)N)C(N)=O)C3=O)c3ccc(S(=O)(=O)[O-])cc3C2(C)C)C(C)(C)c2cc(S(=O)(=O)O)ccc21` (stereo partly drawn) [CPP, r9-c(Cy5)-NH2], the “Time for blood Cy5 fluorescence to decline to the same level” value in “Biodistribution” is 3 min. Moreover, the “Final peptide concentration in liver based on SUV” value in “Biodistribution” (setting [1]) fell in the range of 8 to 17 µmol/kg. In “Biodistribution” (setting [2]), this compound showed a tissue uptake dose at 0.5 h of 8 %ID and a tissue uptake dose at 6 h of 9 %ID. In the series “Biodistribution” (setting [3]), the tissue uptake dose at 0.5 h was 90 %ID and the tissue uptake dose at 6 h is 84 %ID. Besides, in the series on HT1080 xenografted mice, the “Nuclear uptake in live tumor and tissues” value was “below the detection limit”.

These data come from publication PMC2796831 (Integrative biology : quantitative biosciences from nano to …, 2009).
